Where a SMILES comes first, the peptide text is derived from it. [ ]: non-standard residue; d: D form.
Assays:
macrophages = test: M2pep sequence specificity of macrophage toxicity; assay type: cell-based, murine; settings: peptides partially dimerized in solution; Fig. S3, linkers Fig. S4
M1 macrophages = test: Cell viability during binding study; assay type: cell-based, murine; settings: 20 min on ice, PI staining; up to 50 µM; Fig. 1B
How it was run: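 Bone-marrow cells cultured 7 d in RPMI 1640 with 20% horse serum, 1% antibiotic-antimycotic and 20 ng/mL M-CSF, then activated 2 d with 25 ng/mL IFN-γ plus 100 ng/mL LPS. Cells were plated at 50,000/well and given biotinylated peptide in PBS/1% BSA on ice. After washing they were given streptavidin-FITC for 15 min on ice. Dead cells were scored by PI flow cytometry. Triplicates, three independent experiments.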

M2 macrophages = assay type: cell-based; settings: 2 h

Compound | macrophage toxicity (macrophages) | further results
YEQDPWGVKWWYGGGSKKKC [M2pepKKKC] | toxicity was only observed in the M2pepKKKC-treated samples | –
WEDYQWPVYKGWGGGSKKKC [scrambled M2pepKKKC, reference compound] | toxicity was only observed in the M2pepKKKC-treated samples | –
YEQDPWGVKWWYGGGSKKKBiotin [M2pepBiotin] | – | toxicity to M1 macrophages during binding study (M1 macrophages): no toxicity to either cell type
CC(C)C[C@@H](NC(=O)[C@@H](CCCCN)NC(=O)[C@H](CO)NC(=O)CNC(=O)CNC(=O)CNC(=O)[C@H](Cc1ccc(O)cc1)NC(=O)[C@H](Cc1c[nH]c2ccccc12)NC(=O)[C@H](Cc1c[nH]c2ccccc12)NC(=O)[C@H](CCCCN)NC(=O)[C@@H](NC(=O)CNC(=O)[C@H](Cc1c[nH]c2ccccc12)NC(=O)[C@@H]1CCCN1C(=O)[C@H](CC(=O)O)NC(=O)[C@H](CCC(N)=O)NC(=O)[C@H](CCC(=O)O)NC(=O)[C@@H](N)Cc1ccc(O)cc1)C(C)C)C(=O)N[C@H](C)C(=O)N[C@H](CCCCN)C(=O)N[C@H](CC(C)C)C(=O)N[C@H](C)C(=O)N[C@H](CCCCN)C(=O)N[C@H](CCCCN)C(=O)N[C@H](CC(C)C)C(=O)N[C@H](C)C(=O)N[C@H](CCCCN)C(=O)N[C@H](CC(C)C)C(=O)N[C@H](C)C(=O)N[C@H](CCCCN)C(N)=O [M2pepKLA] (H-YEQDPWGVKWWYGGGS[dK][dL][dA][dK][dL][dA][dK][dK][dL][dA][dK][dL][dA][dK]-NH2) | – | EC50 (M2 macrophages): 4.29 µM
